Assay results published in ChEMBL document CHEMBL3352380, “Development of benzo[d]oxazol-2(3H)-ones derivatives as novel inhibitors of Mycobacterium tuberculosis InhA” (Bioorg Med Chem, 2014).
Values after ≈ are worked out from the molar mass of the structure shown.

system: Mycobacterium tuberculosis; assay: Antimicrobial activity against extensively drug-resistant Mycobacterium tuberculosis XDR-TB after 28 days by two-fold agar dilution method; format: functional; conditions: 672 h
Procedure, shortened: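 Two-fold serial dilutions in Middlebrook 7H11 agar with OADC supplement, final 50 to 0.78 µg/mL. Inoculum from fresh 7H11/OADC slants, adjusted to 1 mg/mL wet weight in 0.05% Tween 80 saline and diluted 10^-2 (~10^7 cfu/mL), spotted onto drug-containing agar tubes. Incubated at 37 °C; MIC is the lowest concentration inhibiting growth, read at 28 days.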

Row | SMILES | MIC [µM]
1 | O=C(Cn1c(=O)oc2ccccc21)NCc1ccco1 | 11.5 (≈ 3.12 µg/mL)
2 | O=C(Cn1c(=O)oc2ccccc21)NCc1cccs1 | 21.7 (≈ 6.25 µg/mL)
3 | O=C(Cn1c(=O)oc2cc([N+](=O)[O-])ccc21)NCc1cccs1 | 18.8 (≈ 6.25 µg/mL)
4 | O=C(Cn1c(=O)oc2cc(Cl)ccc21)Nc1ncc([N+](=O)[O-])s1 | 17.6 (≈ 6.25 µg/mL)
5 | O=C(Cn1c(=O)oc2cc([N+](=O)[O-])ccc21)Nc1ncc([N+](=O)[O-])s1 | 17.1 (≈ 6.25 µg/mL)
6 | O=C(Cn1c(=O)oc2ccccc21)Nc1nc2ccccc2s1 | 38.4 (≈ 12.5 µg/mL)
7 | O=C(Cn1c(=O)oc2cc(Cl)ccc21)Nc1nc2ccccc2s1 | 34.7 (≈ 12.5 µg/mL)
8 | O=C(Cn1c(=O)oc2cc([N+](=O)[O-])ccc21)Nc1nc2ccc([N+](=O)[O-])cc2s1 | 15 (≈ 6.25 µg/mL)
9 | CC[C@@H](CO)NCCN[C@@H](CC)CO [ETHAMBUTOL] | 24.5 (≈ 5 µg/mL)
10 | NNC(=O)c1ccncc1 [ISONIAZID] | 45.6 (≈ 6.25 µg/mL)
11 | CO[C@H]1/C=C/O[C@@]2(C)Oc3c(C)c(O)c4c(O)c(c(/C=N/N5CCN(C)CC5)c(O)c4c3C2=O)NC(=O)/C(C)=C\C=C\[C@H](C)[C@H](O)[C@@H](C)[C@@H](O)[C@@H](C)[C@H](OC(C)=O)[C@@H]1C [RIFAMPIN] | 30.4 (≈ 25 µg/mL)
